From PMC5839499 (Biomolecules & Therapeutics, 2018) come the findings set out here.

Each structure is given as a SMILES string. “Also recorded” adds a separate entry of the source.

Data set [1] concerns the target T1, human GPR119 (Homo sapiens, UniProt Q8TDV5).
T1 sequence (Q8TDV5 1-335): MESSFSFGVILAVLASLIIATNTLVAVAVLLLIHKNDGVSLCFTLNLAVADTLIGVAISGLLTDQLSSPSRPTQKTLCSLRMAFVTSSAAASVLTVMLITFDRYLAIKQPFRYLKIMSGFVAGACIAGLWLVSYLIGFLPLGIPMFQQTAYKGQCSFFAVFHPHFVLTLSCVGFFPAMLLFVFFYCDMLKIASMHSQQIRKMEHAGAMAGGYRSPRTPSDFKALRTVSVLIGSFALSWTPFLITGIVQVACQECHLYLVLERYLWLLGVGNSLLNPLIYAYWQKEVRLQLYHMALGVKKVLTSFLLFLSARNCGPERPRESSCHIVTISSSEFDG
The data set can be described thus: cAMP accumulation assay. It counts as cell-based. Summed up: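 CHO-K1 cells carry doxycycline-inducible human GPR119 and a CRE-driven beta-lactamase reporter. Cells were seeded at 10⁴ cells/well, induced with doxycycline 1 ug/mL, and treated 5 h with test compound at varying concentrations (DMSO stocks diluted in medium). cAMP was read by ratiometric FRET beta-lactamase substrate, in triplicate per concentration, from ≥3 independent experiments.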

Data set [2] in a line: Cytotoxicity assay. It counts as cell-based. The note with it: human, HepG2 cells. The essentials:
(§1)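 MTT assay. Cells were seeded at 2–3×10⁴ cells/well and cultured 24 h. Test compound was added at a final 0.1–100 μM for 48 h. MTT (5 mg in PBS, pH 7.2) was added for 4 h at 37°C, then DMSO. Absorbance was read at 540 nm; % viability = treated/untreated absorbance ×100; n=3.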

Data set [3] has as its system HIT-T15, GLUTag, and HepG2. The data set can be described thus: Cytotoxicity assay. In kind it is cell-based. The note with it: MTT, 48 h. Summed up:
as §1

The nature of data set [4]: Cytotoxicity assay. In kind it is cell-based. The conditions noted are these: mouse, GLUTag L cells. Summed up: as §1
The subject of data set [5] is normal C57BL/6J mice. The data set can be described thus: Oral glucose tolerance test, single administration in normal mice. It counts as in vivo.
Data set [6] can be described thus: Pharmacokinetics of YH18968 in normal mice. It counts as in vivo, C57BL/6J mice. The note with it: male, C57BL/6J, mouse, plasma. Summed up: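 Overnight-fasted 8-week-old male C57BL/6J mice, with free access to water, received 1 mg/kg iv via tail vein or oral doses of 1, 10 and 100 mg/kg as a suspension in 0.5% methyl cellulose; n=2 per time point. Plasma underwent protein precipitation and LC-MS/MS quantification. Parameters, including F, came from non-compartmental analysis.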

For data set [7], the system named is HIT-T15 cells. The data set can be described thus: Insulin release assay. It counts as cell-based, hamster. Summed up: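 HIT-T15 cells were seeded at 2×10⁵ cells/well and grown 48 h. They were washed in Krebs-Ringer bicarbonate buffer (pH 7.4, 0.2% BSA) and preincubated 60 min at 37°C with 5 mM glucose. Stimulation was with 0.1 uM test compound at 15 mM glucose, 60 min, 37°C; GSIS used 100 nM at 0, 3 and 15 mM glucose, 1 h. Supernatant insulin was measured by ELISA in triplicate.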

The subject of data set [8] is normal C57BL/6J mice. The data set can be described thus: Blood active GLP-1 levels after single oral administration in normal mice. In kind it is in vivo. The note with it: 10 mg/kg oral, 30 minutes after administration, overnight-fasted mice. Summed up: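 Overnight-fasted male C57BL/6J mice (n=6) got a single oral dose of test compound, alone or with linagliptin (1 mg/kg). The control got 0.5% methyl cellulose vehicle. Blood was drawn 30 min after dosing, and active GLP-1 was measured against the vehicle group.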

Data set [9] in a line: Aqueous solubility in the buffer. In kind it is physicochemical.
For data set [10], the system named is DIO mice. The data set can be described thus: Oral glucose tolerance test, repeat administration for 4 weeks in DIO mice. In kind it is in vivo. The essentials: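 17-week-old male DIO mice were dosed orally once daily for 4 weeks with vehicle (0.5% methyl cellulose), test compound, MBX2982 10 mg/kg, linagliptin 1 mg/kg, or combinations. OGTT was run on days 1 and 29 in overnight-fasted mice: dose, then an oral 2 g/kg glucose bolus 30 min later. Tail-vein glucose was read by glucometer at 0–120 min, and AUC0–2h was calculated.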

For data set [11], the system named is GLUTag cells. The data set can be described thus: GLP-1 release assay. It counts as cell-based, murine. The essentials:
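GLUTag cells (DMEM, 10% FBS) were seeded at 10⁵ cells/well and grown 48 h. They were washed twice with serum-free DMEM, then exposed to 0.1 uM test compound in serum-free DMEM at 37°C for 120 min. Supernatant was clarified by 5-min centrifugation, and GLP-1 was measured by ELISA in triplicate.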

In [1], `CCc1cnc(N2CCC(c3nc(COc4ccc(-n5cnnn5)cc4)cs3)CC2)nc1` [MBX2982, reference compound] registered an EC50 of 11.2 nM. For the same compound, the figures for the CC50 at 48 h in data set [2] and in [4] were 15900 nM and 12200 nM, respectively. The “concentration up to which cytotoxicity was not observed” value in [3] was found to be 1000 nM.
Take `CC(C)c1nc(N2CCN(c3ncc(-c4ccc(-n5cnn([C@H]6CCOC6)c5=O)c(F)c4)cc3C#N)CC2)no1` [YH18968, (S)-5-(3-fluoro-4-(5-oxo-1-(tetrahydrofuran-3-yl)-1,5-dihydro-4H-1,2,4-triazol-4-yl)phenyl)-2-(4-(5-isopropyl-1,2,4-oxadiazol-3-yl)piperazin-1-yl)nicotinonitrile]: the “AUC for blood glucose in OGTT versus vehicle control” value in data set [5] (single oral 0.1, 1, and 10 mg/kg, dose-dependent) is “significantly lowered”. Further, in data set [5] (single oral 1 and 10 mg/kg), the “glucose lowering effect compared with 30 mg/kg of MBX2982” value was “more potent glucose lowering effects”. Besides, in [6] (iv, 1 mg/kg), the AUC(0-inf) was 1620 ng·h/mL, the AUC(0-t) turned out to be 1380 ng·h/mL, the MRT amounted to 3.4 h and the Vd amounted to 2.11 L/kg. The compound further showed a clearance in data set [6] (iv, 1 mg/kg) of 10.3 mL/min/kg. In addition, in data set [6] (po), the Tmax was 0.5 h and the bioavailability is 4.8 to 40%. Also, in data set [6] (po, 1 mg/kg), the AUC(0-inf) came to 720 ng·h/mL, the AUC(0-t) was 550 ng·h/mL, the Cmax was 169 ng/mL and the Tmax turned out to be 0.5 h. In [6] (po, 1 mg/kg), this compound showed a bioavailability of 40% and a half-life of 3.1 h. For the same compound, in data set [6] (po, 10 mg/kg), the AUC(0-inf) was found to be 2960 ng·h/mL, the AUC(0-t) was 2470 ng·h/mL, the Cmax was determined as 760 ng/mL and the Tmax worked out at 0.5 h. Besides, in data set [6] (po, 10 mg/kg), the bioavailability turned out to be 18% and the half-life is 2.6 h. Besides, in data set [6] (po, 100 mg/kg), the AUC(0-inf) came to 15800 ng·h/mL, the AUC(0-t) was found to be 6540 ng·h/mL, the highest level (Cmax) was 1470 ng/mL and the Tmax amounted to 0.5 h. In data set [6] (po, 100 mg/kg), this compound showed a bioavailability of 4.8% and a half-life of 9.2 h. The EC50 in [1] turned out to be 2.8 nM. For the same compound, in data set [1] (more potent than MBX2982 (EC50 11.2 nM, same assay)), the “potency on human GPR119 relative to MBX2982” value is “approximately 4 fold”. Besides, the “potency of human GPR119 activation relative to MBX2982” value in [1] (more potent than the reported effect of MBX2982 (EC50 8.33 nM, HEK293)) is “approximately 3 fold”. For the same compound, the “glucose-stimulated insulin secretion (GSIS)” value in [7] (100 nM, 3 and 15 mM glucose, 1 h) is on record as “enhanced in a glucose-dependent manner”. Moreover, the “insulin release without glucose” value in [7] (100 nM, cells incubated without glucose, 1 h) was “no effect”. Besides, the insulin secretion in data set [7] (HIT-T15 cell, 0.1 uM, 15 mM glucose, 60 min) was determined as 1.9 fold. Besides, the “increase of active GLP-1 levels compared to the vehicle control” value in data set [8] is reported as 2.7 fold. Besides, in data set [9], the aqueous solubility result was “poor”. For the same compound, the “AUC for blood glucose in OGTT versus vehicle control, day 1” value in data set [10] (1 mg/kg oral once daily, day 1, DIO mice) is “significantly lowered; also recorded: significant decrease”. In addition, the “glucose lowering effect compared with 10 mg/kg of MBX2982, day 1” value in [10] (1 mg/kg oral, day 1, DIO mice) is reported as “more potent glucose lowering effect”. Further, the GLP-1 secretion in data set [11] (GLUTag cell, 0.1 uM, 120 min) is on record as 2.3 fold. Also, the EC50 in data set [11] (Mus musculus, GLUTag, read-out: EC50, GLP-1 secretion) worked out at 0.1 nM. Besides, the “concentration up to which cytotoxicity was not observed” value in [3] came to 5000 nM.
`CC#CCn1c(N2CCC[C@@H](N)C2)nc2c1c(=O)n(Cc1nc(C)c3ccccc3n1)c(=O)n2C` [linagliptin, reference compound]: the “AUC blood glucose level in OGTT” value in data set [10] (1 mg/kg of linagliptin, DIO mice) was “near normal range”.
